Assay results from ChEMBL document CHEMBL5230180, “A cationic amphiphilic peptide chaperone rescues Aβ42 aggregation and cytotoxicity” (RSC Med Chem, 2023).
Blank lines part the entries; values can stand above or below the compound they belong to. Active and inactive are the calls of the source. The rule behind the calls is not given here.

Columns and labels:
SH-SY5Y [1] = assay: Cytotoxicity against human SH-SY5Y cells assessed as reduction in cell viability at 30 uM incubated for 24 hrs by MTT assay; format: toxicity, cell-based
Method in brief: (§1)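 SH-SY5Y neuronal cells exposed to peptide alone (1–30 μM) at 37 °C up to 24 h; viability by MTT conversion to formazan, compared with untreated control cells.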

[2] = molecular target: Amyloid-beta precursor protein (Homo sapiens) (UniProt P05067); assay: Inhibition of amyloid beta 42 (unknown origin) aggregation assessed as reduction in fluorescence intensity measured for 48 hrs by ThT fluorescence assay
Chain of Amyloid-beta precursor protein (Homo sapiens) (P05067 whole entry): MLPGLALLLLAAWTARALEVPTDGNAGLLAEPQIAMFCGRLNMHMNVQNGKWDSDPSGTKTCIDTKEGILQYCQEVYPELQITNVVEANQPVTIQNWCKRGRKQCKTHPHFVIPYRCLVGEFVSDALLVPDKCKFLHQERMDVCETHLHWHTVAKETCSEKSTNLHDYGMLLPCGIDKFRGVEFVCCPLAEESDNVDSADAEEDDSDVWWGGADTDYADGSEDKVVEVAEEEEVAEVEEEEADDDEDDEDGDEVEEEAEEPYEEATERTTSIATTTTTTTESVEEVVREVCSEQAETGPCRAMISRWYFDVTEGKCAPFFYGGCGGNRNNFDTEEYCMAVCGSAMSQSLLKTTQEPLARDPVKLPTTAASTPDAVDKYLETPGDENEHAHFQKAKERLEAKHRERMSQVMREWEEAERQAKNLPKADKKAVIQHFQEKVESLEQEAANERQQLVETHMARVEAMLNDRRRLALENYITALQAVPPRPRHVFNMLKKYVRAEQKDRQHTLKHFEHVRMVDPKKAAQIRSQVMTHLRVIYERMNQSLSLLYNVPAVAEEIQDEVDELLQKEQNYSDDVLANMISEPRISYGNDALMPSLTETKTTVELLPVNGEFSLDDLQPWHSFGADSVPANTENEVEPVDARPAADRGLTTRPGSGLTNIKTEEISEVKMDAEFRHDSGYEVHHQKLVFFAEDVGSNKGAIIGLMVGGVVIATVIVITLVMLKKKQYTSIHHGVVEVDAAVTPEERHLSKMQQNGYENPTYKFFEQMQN
Method in brief: (§2)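 Soluble (pre-aggregation) Aβ42 at 25 μM with 20 μM ThT, incubated with peptide at 0.1–10 equivalents (2.5–250 μM) in 10 mM sodium phosphate, 150 mM NaCl, 1 mM EDTA, pH 7.4; time-dependent ThT fluorescence monitored, normalized to Aβ42 alone.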

[3] = molecular target: Amyloid-beta precursor protein (Homo sapiens) (UniProt P05067); assay: Inhibition of amyloid beta 42 (unknown origin) aggregation assessed as lag time for Abeta42 aggregation at Abeta42:compound concentration ratio of 1:1 by ThT fluorescence assay (reference value: 6.35 +/-0.32 hrs)
[4] = molecular target: Amyloid-beta precursor protein (Homo sapiens) (UniProt P05067); assay: Inhibition of amyloid beta 42 (unknown origin) aggregation assessed as half time for Abeta42 aggregation at Abeta42:compound concentration ratio of 1:1 by ThT fluorescence assay (reference value: 9.34 +/-0.25 hrs)
SH-SY5Y [5] = assay: Protection against Abeta42-induced cytotoxicity in human SH-SY5Y cells assessed as increase in cell viability at Abeta42:compound concentration ratio of 1:1 incubated for 24 hrs by MTT assay; format: functional, cell-based
Method in brief: (§3)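 SH-SY5Y cells given 10 μM soluble Aβ42 with peptide (1, 2, 3, 5, 10, 30 μM; 1:1 for comparison) at 37 °C up to 24 h; MTT formazan read-out relative to cells without peptide or Aβ42; IC50 from dose–response.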

[6] = molecular target: Amyloid-beta precursor protein (Homo sapiens) (UniProt P05067); assay: Inhibition of amyloid beta 42 (unknown origin) aggregation assessed as half time for Abeta42 aggregation at Abeta42:compound concentration ratio of 1:0.5 by ThT fluorescence assay (reference value: 9.34 +/-0.25 hrs)
[7] = molecular target: Amyloid-beta precursor protein (Homo sapiens) (UniProt P05067); assay: Inhibition of 15N-labeled amyloid beta 42 (unknown origin) aggregation assessed as Abeta42 conformational reorganization by measuring changes in positions of Abeta42 cross-peaks at Abeta42:compound concentration ratio of 1:1 by 1H-15N HSQC NMR spectral analysis
[8] = molecular target: Amyloid-beta precursor protein (Homo sapiens) (UniProt P05067); assay: Inhibition of amyloid beta 42 (unknown origin) aggregation assessed as reduction in fluorescence intensity at Abeta42:compound concentration ratio of 1:5 measured for 48 hrs by ThT fluorescence assay; method in brief: as §2
[9] = molecular target: Amyloid-beta precursor protein (Homo sapiens) (UniProt P05067); assay: Inhibition of amyloid beta 42 (unknown origin) aggregation assessed as fluorescence intensity at 0.1 equivalents measured for 48 hrs by ThT fluorescence assay; parameters: scale not given: the % may be the effect or the level left; settings: dose 0.1 equiv; method in brief: as §2
[10] = molecular target: Amyloid-beta precursor protein (Homo sapiens) (UniProt P05067); assay: Inhibition of amyloid beta 42 (unknown origin) aggregation assessed as reduction in Abeta42 fibrillar network at 10 uM incubated for 48 hrs by AFM analysis
Method in brief: (§4)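 10 μM soluble Aβ42 incubated at 37 °C for about 48 h alone or with peptide (1:1; 10 μM); fibril morphology imaged by HR-TEM and AFM.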

[11] = molecular target: Amyloid-beta precursor protein (Homo sapiens) (UniProt P05067); assay: Inhibition of amyloid beta 42 (unknown origin) aggregation assessed as aggregated particle size at equimolar concentration with Abeta42 incubated for 24 hrs by Dynamic light scattering based analysis (reference value: 800 nm)
Method in brief: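 Dynamic light scattering of 10 μM Aβ42 with or without peptide after 24 h at 37 °C; frequency distribution of particle diameter.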

[12] = molecular target: Amyloid-beta precursor protein (Homo sapiens) (UniProt P05067); assay: Inhibition of amyloid beta 42 (unknown origin) aggregation assessed as fluorescence intensity at compound:Abeta42 concentration ratio of 0.5:1 measured for 48 hrs by ThT fluorescence assay; parameters: scale not given: the % may be the effect or the level left; method in brief: as §2
[13] = molecular target: Amyloid-beta precursor protein (Homo sapiens) (UniProt P05067); assay: Inhibition of amyloid beta 42 (unknown origin) aggregation assessed as reduction in fluorescence intensity at equimolar concentration with Abeta42 incubated for 48 hrs by ThT laser scanning confocal microscopy
[14] = molecular target: Amyloid-beta precursor protein (Homo sapiens) (UniProt P05067); assay: Inhibition of amyloid beta 42 (unknown origin) aggregation assessed as decrease in absorbance at 450 nm at Abeta42:compound concentration ratio of 1:0.5 to 1:10 incubated for up to 24 hrs by ELISA
Method in brief: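 Aβ42 in PBS preincubated 24 h with peptide (0.5–10 equivalents), then captured on oligomer-specific monoclonal antibody-coated wells; detection via biotinylated antibody, streptavidin-HRP and TMB, absorbance 450 nm; peptide-alone wells included.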

[15] = molecular target: Amyloid-beta precursor protein (Homo sapiens) (UniProt P05067); assay: Inhibition of amyloid beta 42 (unknown origin) aggregation assessed as reduction in fluorescence intensity at Abeta42:compound concentration ratio of 1:3 measured for 48 hrs by ThT fluorescence assay; method in brief: as §2
[16] = molecular target: Amyloid-beta precursor protein (Homo sapiens) (UniProt P05067); assay: Inhibition of amyloid beta 42 (unknown origin) aggregation assessed as fluorescence intensity at compound:Abeta42 concentration ratio of 1:1 measured for 48 hrs by ThT fluorescence assay; parameters: scale not given: the % may be the effect or the level left; method in brief: as §2
SH-SY5Y [17] = assay: Cytotoxicity against human SH-SY5Y cells assessed as reduction in cell viability upto 30 uM incubated for 24 hrs by MTT assay; format: toxicity, cell-based; method in brief: as §1
[18] = molecular target: Amyloid-beta precursor protein (Homo sapiens) (UniProt P05067); assay: Inhibition of amyloid beta 42 (unknown origin) aggregation assessed as reduction in Abeta42 fibrillar network at compound:Abeta42 concentration ratio of 1:1 incubated for 48 hrs by HR-TEM analysis; method in brief: as §4
[19] = Hemolytic activity against red blood cells (unknown origin) upto 250 uM; format: toxicity, cell-based; settings: erythrocyte
Method in brief: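 Red blood cells treated with a range of peptide concentrations up to 250 μM; haemolysis assessed.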

[20] = molecular target: Amyloid-beta precursor protein (Homo sapiens) (UniProt P05067); assay: Inhibition of amyloid beta 42 (unknown origin) aggregation assessed as reduction in fluorescence intensity at Abeta42:compound concentration ratio of 1:10 measured for 48 hrs by ThT fluorescence assay; method in brief: as §2
[21] = molecular target: Amyloid-beta precursor protein (Homo sapiens) (UniProt P05067); assay: Inhibition of amyloid beta 42 (unknown origin) aggregation assessed as fluorescence intensity at 0.3 equivalents measured for 48 hrs by ThT fluorescence assay; parameters: scale not given: the % may be the effect or the level left; settings: dose 0.3 equiv; method in brief: as §2
[22] = molecular target: Amyloid-beta precursor protein (Homo sapiens) (UniProt P05067); assay: Inhibition of amyloid beta 42 (unknown origin) aggregation assessed as transformation of random coil structure to helical secondary structure with CD minima at 205 nm and 221 nm at Abeta42:compound concentration ratio of 1:1 incubated for 24 hrs by circular dichroism analysis
Method in brief: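 CD spectra of 50 μM soluble Aβ42 in PBS at 0 h and after 24 h at room temperature, alone or with equimolar (50 μM) peptide; peptide alone also recorded.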

[23] = molecular target: Amyloid-beta precursor protein (Homo sapiens) (UniProt P05067); assay: Disruption of aggregated Amyloid beta 42 fibrils (unknown origin) assessed as reduction in fluorescence intensity at compound:Abeta42 concentration ratio of 1:1 treated with compound after 24 hrs of incubation of Abeta42 in solution by ThT fluorescence assay
Method in brief: (§5)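 Aβ42 (25 μM) preincubated with 20 μM ThT at 37 °C; peptide added at 1:1 after 16 or 24 h, incubation continued and ThT fluorescence followed over time; buffer 10 mM sodium phosphate, 150 mM NaCl, 1 mM EDTA, pH 7.4.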

[24] = molecular target: Amyloid-beta precursor protein (Homo sapiens) (UniProt P05067); assay: Disruption of aggregated Amyloid beta 42 fibrils (unknown origin) assessed as reduction in fluorescence intensity at compound:Abeta42 concentration ratio of 1:1 treated with compound after 16 hrs of incubation of Abeta42 in solution by ThT fluorescence assay; method in brief: as §5
SH-SY5Y [25] = assay: Protection against Abeta42-induced cytotoxicity in human SH-SY5Y cells assessed as increase in cell viability incubated for 24 hrs in presence of 10 uM Abeta42 by MTT assay; format: functional, cell-based; method in brief: as §3
[26] = molecular target: Amyloid-beta precursor protein (Homo sapiens) (UniProt P05067); assay: Inhibition of amyloid beta 42 (unknown origin) aggregation assessed as lag time for Abeta42 aggregation at Abeta42:compound concentration ratio of 1:0.5 by ThT fluorescence assay (reference value: 6.35 +/-0.32 hrs)

inhibition [2]: Dose-Dependent Effect
TIME [3]: 2.14 h
T1/2 [4]: 8.22 h
Compound: Ac-KLAKLAKL-NH2
Activity (SH-SY5Y [1]): Non-Toxic
Activity (SH-SY5Y [5]): Active

T1/2 [6]: 6.09 h
Activity [7]: Active
inhibition [8]: Active
Activity [9]: 40%
inhibition [10]: Active
Activity [11]: 100 nm
Activity [12]: 20%
inhibition [13]: Active
inhibition [14]: Active
inhibition [15]: Active
Activity [16]: < 3%
inhibition [18]: Active
inhibition [20]: Active
Activity [21]: 30%
inhibition [22]: Active
Activity [23]: Active
Activity [24]: Active
TIME [26]: 1.8 h
Compound: CC(=O)N[C@@H](CCCCN)C(=O)N[C@@H](CC(C)C)C(=O)N[C@@H](C)C(=O)N[C@@H](CCCCN)C(=O)N[C@@H](CC(C)C)C(=O)N[C@@H](C)C(=O)N[C@@H](CCCCN)C(=O)N[C@@H](CCCCN)C(=O)N[C@@H](CC(C)C)C(=O)N[C@@H](C)C(=O)N[C@@H](CCCCN)C(=O)N[C@@H](CC(C)C)C(=O)N[C@@H](C)C(=O)N[C@@H](CCCCN)C(=O)N[C@@H](CC(C)C)C(N)=O
Activity (SH-SY5Y [17]): Non-Toxic
Activity [19]: Non-Toxic
IC50 (SH-SY5Y [25]): 8.73 µM
Activity (SH-SY5Y [5]): Active

inhibition [2]: inactive
Compound: Ac-ALAALALALAALAAL-NH2

inhibition [2]: Dose-Dependent Effect
TIME [3]: 0.75 h
T1/2 [4]: 9.59 h
Compound: Ac-KLAKLAKKLAKL-NH2
Activity (SH-SY5Y [1]): Non-Toxic
Activity (SH-SY5Y [5]): Active
